Data from ChEMBL document CHEMBL2146366, “Discovery of microsomal triglyceride transfer protein (MTP) inhibitors with potential for decreased active metabolite load compared to dirlotapide” (Bioorg Med Chem Lett, 2011).

Experiments:
Rattus norvegicus [1] = test: Antiobesity activity in high fat diet-induced obese Sprague-Dawley rat assessed as reduction of food intake at 10 mg/kg, po administered daily for 3 days relative to dirlotapide; format: functional; parameters: scale not given: the % may be the effect or the level left
Outline: (§1)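 Male Sprague–Dawley rats (~300 g, n = 5 per group) were acclimatized for seven days to a high-fat diet (45% kcal from fat). They received three consecutive daily oral gavage doses 1.5 h before the dark cycle. Vehicle was SEDDS:H2O 10:90, with SEDDS made of Miglyol 812 10%, triacetin 30%, polysorbate 80 20% and Capmul MCM 30%. Food intake was recorded during dosing, and liver TG was measured afterwards, both against vehicle.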

Rattus norvegicus [2] = test: Antiobesity activity in high fat diet-induced obese Sprague-Dawley rat assessed as reduction in body weight at 10 mg/kg, po administered daily for 3 days relative to dirlotapide; format: functional; parameters: scale not given: the % may be the effect or the level left
Rattus norvegicus [3] = test: Antiobesity activity in high fat diet-induced obese Sprague-Dawley rat assessed as reduction of triglyceride accumulation in liver at 10 mg/kg, po administered daily for 3 days relative to dirlotapide; format: functional; parameters: scale not given: the % may be the effect or the level left; outline: as §1
Rattus norvegicus [4] = test: Antiobesity activity in high fat diet-induced obese Sprague-Dawley rat assessed as reduction of triglyceride accumulation in liver at 10 mg/kg, po administered daily for 3 days relative to control; format: functional; parameters: scale not given: the % may be the effect or the level left; outline: as §1
Rattus norvegicus [5] = test: Antiobesity activity in high fat diet-induced obese Sprague-Dawley rat assessed as reduction in body weight at 10 mg/kg, po administered daily for 3 days relative to control; format: functional; parameters: scale not given: the % may be the effect or the level left
Rattus norvegicus [6] = test: Antiobesity activity in high fat diet-induced obese Sprague-Dawley rat assessed as reduction of food intake at 10 mg/kg, po administered daily for 3 days relative to control; format: functional; parameters: scale not given: the % may be the effect or the level left; outline: as §1
[7] = Fraction unbound in human HepG2 cells by equilibrium dialysis; format: ADME, cell-based
Outline: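 Protein binding was measured by equilibrium dialysis under the conditions of the apoB secretion assay in human HepG2 cells, to give unbound fraction.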

Row | Compound | fraction unbound [7] | Activity (Rattus norvegicus [1]) [%] | Activity (Rattus norvegicus [2]) [%] | Activity (Rattus norvegicus [3]) [%] | Activity (Rattus norvegicus [4]) [%] | Activity (Rattus norvegicus [5]) [%] | Activity (Rattus norvegicus [6]) [%]
1 | CC(C)c1ccc(-c2ccccc2C(=O)Nc2ccc3cc(C(=O)N[C@H](C(=O)N(C)Cc4ccc(F)cc4)c4ccccc4)ccc3n2)cc1 | 0.0011 | 11 | 8 | 70 | 16 | 91 | 38
2 | CC(C)(C)c1ccc(-c2ccccc2C(=O)Nc2ccc3cc(C(=O)N[C@H](C(=O)NCc4ccc(F)cc4)c4ccccc4)ccc3n2)cc1 | 0.0023 |  |  |  |  |  | 
3 | CC(CO)Oc1ccc(-c2ccccc2C(=O)Nc2ccc3cc(C(=O)N[C@H](C(=O)N(C)Cc4ccc(F)cc4)c4ccccc4)ccc3n2)cc1 (some centres not stated) | 0.013 |  |  |  |  |  | 
4 | CC(C)Oc1ccc(-c2ccccc2C(=O)Nc2ccc3cc(C(=O)N[C@H](C(=O)NCc4ccc(F)cc4)c4ccccc4)ccc3n2)cc1 | 0.0061 |  |  |  |  |  | 
5 | CN(Cc1ccc(F)cc1)C(=O)[C@@H](NC(=O)c1ccc2nc(NC(=O)c3ccccc3-c3ccc(OC(C)(C)C)cc3)ccc2c1)c1ccccc1 |  | 38 | 95 | 112 | 72 | 108 | 40
6 | CN(Cc1ccc(F)cc1)C(=O)[C@@H](NC(=O)c1ccc2nc(NC(=O)c3ccccc3-c3ccc(C(C)(C)C(=O)O)cc3)ccc2c1)c1ccccc1 | 0.0088 |  |  |  |  |  | 
7 | CC(C)(C(=O)O)c1ccc(-c2ccccc2C(=O)Nc2ccc3cc(C(=O)N[C@H](C(=O)NCc4ccc(F)cc4)c4ccccc4)ccc3n2)cc1 | 0.0211 |  |  |  |  |  | 
8 | CC(Oc1ccc(-c2ccccc2C(=O)Nc2ccc3cc(C(=O)N[C@H](C(=O)N(C)Cc4ccc(F)cc4)c4ccccc4)ccc3n2)cc1)C(=O)O (some centres not stated) | 0.022 |  |  |  |  |  | 
9 | CN(Cc1ccc(F)cc1)C(=O)[C@@H](NC(=O)c1ccc2nc(NC(=O)c3ccccc3-c3ccc(O)cc3)ccc2c1)c1ccccc1 | 0.0095 |  |  |  |  |  | 
10 | CC(C)(CO)c1ccc(-c2ccccc2C(=O)Nc2ccc3cc(C(=O)N[C@H](C(=O)NCc4ccc(F)cc4)c4ccccc4)ccc3n2)cc1 | 0.0135 |  |  |  |  |  | 
11 | Cc1ccc(-c2ccccc2C(=O)Nc2ccc3cc(C(=O)N[C@H](C(=O)N(C)Cc4ccc(F)cc4)c4ccccc4)ccc3n2)cc1 | 0.0043 | 50 | 117 | 216 | 43 | 75 | 38
12 | CN(Cc1ccc(F)cc1)C(=O)[C@@H](NC(=O)c1ccc2nc(NC(=O)c3ccccc3-c3ccc(C(C)(C)CO)cc3)ccc2c1)c1ccccc1 | 0.023 |  |  |  |  |  | 

More lines, main results first:

Row | fraction unbound [7] | Compound | Activity (Rattus norvegicus [1]) [%] | Activity (Rattus norvegicus [2]) [%] | Activity (Rattus norvegicus [3]) [%] | Activity (Rattus norvegicus [4]) [%] | Activity (Rattus norvegicus [5]) [%] | Activity (Rattus norvegicus [6]) [%]
13 | 0.0014 | CN(Cc1ccc(F)cc1)C(=O)[C@@H](NC(=O)c1ccc2nc(NC(=O)c3ccccc3-c3ccc(C(F)(F)F)cc3)ccc2c1)c1ccccc1 | 11 | 8 | 70 | 88 | 96 | 43
14 | 0.21 | CNC(=O)[C@@H](NC(=O)c1cc2cc(NC(=O)c3ccccc3-c3ccc(C(F)(F)F)cc3)ccc2n1C)c1ccccc1 | 43 | 115 | 112 | 147 | 106 | 40
15 | 0.16 | CNC(=O)[C@@H](NC(=O)c1ccc2nc(NC(=O)c3ccccc3-c3ccc(OC(C)C)cc3)ccc2c1)c1ccccc1 |  |  |  |  |  | 
16 | 0.23 | Cn1c(C(=O)N[C@H](C(N)=O)c2ccccc2)cc2cc(NC(=O)c3ccccc3-c3ccc(C(F)(F)F)cc3)ccc21 | 43 | 115 | 112 | 87 | 108 | 37
17 | 0.038 | CNC(=O)[C@@H](NC(=O)c1ccc2nc(NC(=O)c3ccccc3-c3ccc(C(C)(C)C)cc3)ccc2c1)c1ccccc1 |  |  |  |  |  | 
